OX1R antag-1: OX1R (HCRTR1) antagonists, primary screen, fluorescence, CHO/OX1R cells, Fluo-8 calcium, orexin A; Orexin/Hypocretin receptor type 1 (Homo sapiens), O43613; Fluo-8 calcium fluorescence; inhibition, % at 5 µM; hit rate 0.43% among 330,000;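 active = inhibition above its plate's threshold, mean inhibition of all tested compounds on the plate plus 3 SD, cut at about 37% in these data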
Target sequence (O43613 whole entry, looked up): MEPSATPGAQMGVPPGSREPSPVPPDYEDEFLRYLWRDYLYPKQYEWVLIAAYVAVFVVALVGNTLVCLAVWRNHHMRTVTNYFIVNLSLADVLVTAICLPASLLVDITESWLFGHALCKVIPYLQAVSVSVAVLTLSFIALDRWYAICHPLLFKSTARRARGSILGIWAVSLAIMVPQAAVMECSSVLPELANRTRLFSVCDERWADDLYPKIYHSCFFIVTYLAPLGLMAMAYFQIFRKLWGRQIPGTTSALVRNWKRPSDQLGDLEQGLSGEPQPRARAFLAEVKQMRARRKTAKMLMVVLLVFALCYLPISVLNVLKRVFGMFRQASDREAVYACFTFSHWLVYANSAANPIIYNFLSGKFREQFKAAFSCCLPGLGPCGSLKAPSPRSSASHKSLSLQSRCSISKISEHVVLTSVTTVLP
OX1R antag-2: antagonists of human orexin 1 receptor (OX1R). OX1R-expressing cells, FRET antagonist read-out. inhibition, % at 6.6 µM. hit rate 1.8% among 330,000. AID 485270, 2010; in the data active = inhibition mostly above about 38%, no sharp cut-off; inactive = mostly below about 40%
CHO parental Ca: ATP-evoked calcium signal inhibitors, parental CHO, primary screen, counter-screen for OX1R antagonist project, cell-based, fluorescence, Fluo-8 calcium dye | parental CHO-K1, ATP-induced calcium, Fluo-8 fluorescence | inhibition, % at 5.6 µM | hit rate 0.63% among 330,000;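 active = inhibition above that plate's mean sample inhibition plus 3 SD, cut at about 26% in these data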
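Assay system: parental CHO cells; Read-out basis: percent inhibition of ATP-evoked calcium rise, normalized to controls; Benchmarks: ATP and no-ATP DMSO wells; Compound dosing: single nominal dose of 5.6 µM per compound; Signal: Fluo-8 calcium dye fluorescence; Also added: ATP as calcium-mobilizing challenge; Repeats: singlicate.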
TAAR1 agonist: human TAAR1 agonists, primary screen, Fluo-8 calcium fluorescence, CHO RD-HGA16 cells; vehicle wells 0%, saturating PEA agonist 100%; activation, % at 3 µM; hit rate 0.99% among 360,000; AID 624467, 2012;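 active = activation above the mean activation of all test compounds in the run plus 3 SD, cut at about 38% in these data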
Target sequence (Q96RJ0 whole entry, looked up): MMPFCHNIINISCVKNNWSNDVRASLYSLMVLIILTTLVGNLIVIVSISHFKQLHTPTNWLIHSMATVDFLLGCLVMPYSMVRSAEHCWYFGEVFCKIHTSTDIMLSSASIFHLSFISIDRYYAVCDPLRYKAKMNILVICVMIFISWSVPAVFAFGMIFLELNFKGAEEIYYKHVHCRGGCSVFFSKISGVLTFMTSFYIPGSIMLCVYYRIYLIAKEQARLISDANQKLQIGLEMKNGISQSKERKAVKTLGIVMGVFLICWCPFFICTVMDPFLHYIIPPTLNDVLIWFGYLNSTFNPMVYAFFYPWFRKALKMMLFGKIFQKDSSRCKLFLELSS
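Repeats: no replicates (n 1) | Material: CHO-derived RD-HGA16 cells with stable Gα16 and human TAAR1 | Technique: Kinetic Fluo-8 calcium fluorescence | Schedule: 17-24 h seeding, 75 min 37 °C dye, 30 min RT | Evaluation: % activation from peak over basal fluorescence ratio, DMSO-to-PEA scaled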
TAAR1 antagonist: human TAAR1 antagonists, primary screen, Fluo-8 calcium fluorescence, CHO RD-HGA16 cells. hit rate 1.5% among 360,000. inhibition, % at 3 µM. antagonist;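 active = inhibition above a per-plate cutoff, the mean inhibition of test compounds on that plate plus 3 SD, cut at about 49% in these data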
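Test system: RD-HGA16 CHO cells with stable hTAAR1 and Gα16 / Probe or stimulus: EC80 β-phenethylamine stimulus / Times: seeding 17-24 h prior, 75-min 37 °C, 30-min RT dye loading / Detection: Fluo-8 calcium-sensitive fluorescence / Read-out basis: % inhibition scaled between DMSO and EC80 PEA controls / Repeats: singlicate, one well per test compound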
Of the large screens only hits and unclear results are named; the others gave an inactive call. This is a sample that favours compounds with a hit; in the whole collection about 4% have one here.

CN(C)c1ccc(C(=O)c2ccc(N(C)C)c3ccccc23)cc1	OX1R antag-2 55, CHO parental Ca 70
S=C(NCc1cccs1)Nc1cccc(Cl)c1	none (no result: TAAR1 agonist, TAAR1 antagonist)
CCN(C[C@H]1N[C@@](C)(C(=O)OC)[C@H]2C(=O)N(Cc3ccccc3)C(=O)[C@@H]12)C(=O)c1ccc(C(C)(C)C)cc1	TAAR1 antagonist 51
CN1Cc2c(N3CCOCC3)nc3sc(C#N)c(N)c3c2CC1(C)C	none
COc1ccc(OC)c(CCNC(=O)Cc2ccc(NC(=O)C3=C(C)OCCS3)cc2)c1	none (no result: OX1R antag-1, OX1R antag-2, CHO parental Ca)
COC(=O)[C@]12C[C@H](CC(=O)N3CCN(C(=O)c4ccco4)CC3)C(=O)N(Cc3ccccc3)C1=C[C@H](C(C)C)O[C@@H]2C1CC1	none (no result: OX1R antag-1, OX1R antag-2, CHO parental Ca)
Cc1cc2nc(SCCOC(=O)Nc3ccccc3)nc(C)c2cc1C	OX1R antag-2 72
O=C(CSc1cn(CCNC(=O)c2cccs2)c2ccccc12)NC1CCCCC1	OX1R antag-2 41.1
CC1Nc2ncnc(N3CCc4ccccc4C3)c2N(Cc2ccccc2)C1=O (stereo not given)	TAAR1 agonist 39 (no result: OX1R antag-1, OX1R antag-2, CHO parental Ca)
O=C(CCc1nnc(CCCc2ccccc2)o1)NC(C1CC1)C1CC1	none
O=C(Nc1nnc(-c2ccc3c(c2)CCCC3)o1)c1ccc(Cl)cc1Cl	OX1R antag-2 55
COC(=O)c1sccc1NC(=O)Nc1ccc(Cl)c(Cl)c1	TAAR1 antagonist 53.8
O=C1NC[C@H](CCCCN2C[C@H](Cc3ccc(O)cc3)N(CCC3CCCCC3)C(=O)C2=O)N(CC2CCCCC2)C1=O	none (no result: OX1R antag-1, OX1R antag-2, CHO parental Ca)
CCN(CC)CCC(=O)Nc1cccc2c1C(=O)c1ccccc1C2=O	OX1R antag-2 74
COc1ccc(-c2cc(=O)c3ccccc3o2)cc1	OX1R antag-2 67.3
O=C(NN1CCOCC1)c1cc(-c2ccc(Cl)c(Cl)c2)nc2ccccc12	none
Oc1nc(Nc2cccc(Cl)c2)sc1/C=C1\C=Nc2ccccc21	TAAR1 antagonist 54
O=C(CCCN1C(=O)/C(=C\c2cccs2)SC1=S)Nc1cccc(C(=O)O)c1	none
COc1ccc(OC)c(/C=N\NC(=O)c2ccc(-c3ccccc3)cc2)c1	none (no result: OX1R antag-1, OX1R antag-2, CHO parental Ca)
Cc1sc2ncnc(N3CCC(C(=O)Nc4ccc(Cl)c(Cl)c4)CC3)c2c1C	none
COc1ccc(N2CCN(C(=O)COC(=O)CCc3ccccc3)CC2)cc1	none
CCOC(=O)NCc1ccc(S(=O)(=O)Nc2ccc(C)cc2)cc1	TAAR1 agonist 44.1
CCOC(=O)Cc1csc(NC(=O)C(C)c2ccc([N+](=O)[O-])cc2)n1 (stereo not given)	TAAR1 agonist 49.7
COc1ccc(OC)c(CCNC(=O)c2cccc(NC(=O)C3=C(C)OCCS3)c2)c1	OX1R antag-2 41, TAAR1 antagonist 57
CS(=O)(=O)c1ccc2nc(NC(=O)Nc3cccc(Cl)c3)sc2c1	OX1R antag-2 39, CHO parental Ca 33
CC(=O)N1c2ccc(S(=O)(=O)NCCC(=O)Nc3ccc(F)cc3C)cc2CC1C (stereo not given)	none
N#C/C(=C/c1ccc(N2CCOCC2)o1)c1nc2ccccc2[nH]1	TAAR1 agonist 49
CC(CCc1ccccc1)NC(=O)C(Cc1ccccc1)NS(=O)(=O)c1cccs1 (stereo not given)	OX1R antag-2 37.8
Cc1ccc2c(c1C)-c1c(ccc(C)c1C)C(=O)C2=O	TAAR1 antagonist 61.6 (no result: OX1R antag-1, OX1R antag-2, CHO parental Ca)
O=C1c2[nH]nc(-c3ccccc3)c2C(c2ccc(F)cc2)N1Cc1ccccc1 (stereo not given)	none (no result: OX1R antag-1, OX1R antag-2, CHO parental Ca)
O=C(N=C1SC2CS(=O)(=O)CC2N1c1ccc(F)cc1)C1CC1 (stereo not given)	none
CCC(CC)C(=O)Nc1cccc(-c2ccc3nncn3n2)c1	none
CNc1nnc(Sc2ncccc2[N+](=O)[O-])s1	OX1R antag-2 48
Cc1cc(N2CCNC[C@@H]2C)ccc1N1CCN(Cc2ccccc2)[C@@H](C)C1	none (no result: OX1R antag-1, OX1R antag-2, CHO parental Ca)
Nc1ccc(C(=O)OCCCc2nc3cc4ccccc4cc3[nH]2)cc1	OX1R antag-2 41.5
O=C1Nc2ccccc2C1=Nc1cccc([N+](=O)[O-])c1	none
Cc1cc(C)c2c(=O)n(CC(=O)N3CCC(N4CCCCC4)CC3)sc2n1	none
COc1cc2c(c3c1c(=O)c1cccc(F)c1n3C)C=CC(C)(C)O2	none (no result: OX1R antag-1, OX1R antag-2, CHO parental Ca)
CNC(=O)c1c(NC(=O)c2nc3ccccc3s2)sc2c1CCC2	OX1R antag-2 44 (no result: TAAR1 agonist, TAAR1 antagonist)
CCOC(CCNC(=O)c1cn(CCOC)c(=O)c2c1c1ccccc1n2C)OCC	none
Fc1ccc2[nH]c3c(N4CCN(c5ccccc5)CC4)ncnc3c2c1	OX1R antag-1 68, OX1R antag-2 118, CHO parental Ca 59, TAAR1 antagonist 57
c1coc(-c2nc3ccccc3s2)c1	none (no result: OX1R antag-1, OX1R antag-2, CHO parental Ca)
CCC(OC(=O)CN1C(=O)C(=O)c2ccccc21)C(=O)Nc1ccc(S(N)(=O)=O)cc1 (stereo not given)	OX1R antag-2 50.0
O=[N+]([O-])c1ccc(-c2csc3[n+]2CCS3)cc1	OX1R antag-2 74
CCCc1ccc(OCc2ccc(C(=O)N3CCN(c4ccccn4)CC3)o2)c(OC)c1	TAAR1 antagonist 51
CCOC(=O)COc1ccc(S(=O)(=O)Nc2ccc(C)cc2)cc1	TAAR1 agonist 49.5
Cc1cc(C(=O)OCC(=O)NC2CCCCC2)c(C)o1	none
O=C(NC[C@@H]1CCCO1)c1cccc2c1C(=O)c1ccc(N3CCOCC3)cc1S2(=O)=O	none
CCNC(=O)NCc1c(C)c(C)n(Cc2ccccc2)c1-n1cccc1	none
Cc1cccnc1NC(=O)c1cccc(S(=O)(=O)N2CCCc3ccccc32)c1	none
CC(C)(C)NC(=O)c1cccc2c1C(=O)c1ccccc1-2	none
Cc1cc(S(=O)(=O)NC(=O)[C@H]2O[C@@H](n3ccc(=O)[nH]c3=O)[C@H](O)[C@@H]2O)ccc1Br	none (no result: OX1R antag-1, OX1R antag-2, CHO parental Ca)
Fc1ccc(CNC(=S)Nc2cccc(Cl)c2)cc1	CHO parental Ca 41
CCCCCc1cc(=O)oc2c(C(CCN3CCCC(C)C3)c3ccc(OC)cc3)c(OC)cc(OC)c12 (stereo not given)	TAAR1 agonist 40
CC(C)NC(=O)NC(=O)CSc1nnc(COc2ccccc2F)n1C(C)C1CC2CCC1C2 (stereo not given)	CHO parental Ca 70 (no result: TAAR1 agonist, TAAR1 antagonist)
CCn1c(C)nc2cc(C(=O)NNC(=O)Nc3ccc(Cl)c(Cl)c3)ccc21	TAAR1 agonist 41
Cc1ccc(C(=O)NCCC(=O)NCc2ccco2)cc1	none
N#C/C(=C\c1ccc(-c2nc3ccccc3s2)o1)C(N)=O	OX1R antag-2 52
Cc1ccc(C2(C)NC(=O)N(CC(=O)N3CCc4ccccc43)C2=O)cc1 (stereo not given)	none
CCCc1nc2ccccc2n1C(CCSC)C(=O)NC(C)(C)C (stereo not given)	none (no result: OX1R antag-1, OX1R antag-2, CHO parental Ca)
Cc1ccccc1NC(=O)c1cc(-c2ccco2)nc2ccccc12	TAAR1 antagonist 60 (no result: OX1R antag-1, OX1R antag-2, CHO parental Ca)

Source: PubChem
